In the library only some 4.5% were active in any assay of this set; here they are far more common.
UPR XBP1 act – activators of adaptive XBP1 UPR arm, primary screen, cell-based, CHO-XBP1 luciferase reporter, luminescence, uHTS. IRE1-XBP1 UPR activation; percent of tunicamycin response, DMSO as zero. activation, % at 20 µM. actives 0.33% (n = 330,000). AID 463104, 2010;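 active means versus positive control, 20 µM dose yields 30% or more activation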;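 further: 100% = tunicamycin at 10 µg/mL and 0% = DMSO only wells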
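Material: IRE1-XBP1 luciferase reporter CHO line / Quantity: one thousand reporter cells per well / Buffer or medium: F12 with 10% serum / Compound: 20 µM single concentration, DMSO 1% / Times: 6 h treatment, 37 °C / Detection: Steady-Glo luciferase glow luminescence, 10 min after reagent addition / Benchmarks: tunicamycin high, DMSO low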
NS3 helicase inh – inhibitors of HCV NS3 helicase, primary screen, biochemical, Cy5 molecular beacon fluorescence | Hepatitis C virus NS3 helicase | actives 0.56% (n = 290,000) | NS3 helicase DNA unwinding | inhibition, % at 10.9 µM;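 active means inhibition above the mean of all tested compounds plus 3 SD, set per campaign, cut at about 35% in these data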;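 further: 0% = DMSO wells and 100% = thioflavine S control wells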
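Assay system – hepatitis C virus NS3 helicase domain fragment enzyme · Buffer or medium – MOPS pH 6.5, MgCl2, DTT, Tween20, BSA · Reagent – Cy5/quencher beacon DNA duplex and ATP to start · Compound – single 10.9 µM dose · Timing – 1 h at 25 °C · Technique – Cy5 beacon fluorescence read at start and 1 h · Measure – % inhibition of unwinding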
CHOP inhibitor – inhibitors of CHOP promoter induction, primary screen, cell-based, unfolded protein response, luciferase reporter. CHO-K1 CHOP-promoter luciferase, tunicamycin-induced, 15-18 h. inhibition, % at 10 µM. actives 3.8% (n = 220,000);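 active means compounds that reduced the stress-induced luciferase reporter signal by more than about 70% of percent inhibition, limit read from the data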;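 further: 0% = tunicamycin plus vehicle and 100% = wells without tunicamycin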
p97 ATPase inh – inhibitors of human p97 ATPase, primary screen, biochemical; recombinant p97 ATPase, Kinase-Glo ATP luminescence, 3 h; inhibition, % at 8 µM; actives 0.42% (n = 220,000); AID 1481, 2009; in the data active means inhibition above about 15%;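 further: 0% = DMSO vehicle and 100% = wells lacking enzyme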
Target sequence (P55072 whole entry, looked up): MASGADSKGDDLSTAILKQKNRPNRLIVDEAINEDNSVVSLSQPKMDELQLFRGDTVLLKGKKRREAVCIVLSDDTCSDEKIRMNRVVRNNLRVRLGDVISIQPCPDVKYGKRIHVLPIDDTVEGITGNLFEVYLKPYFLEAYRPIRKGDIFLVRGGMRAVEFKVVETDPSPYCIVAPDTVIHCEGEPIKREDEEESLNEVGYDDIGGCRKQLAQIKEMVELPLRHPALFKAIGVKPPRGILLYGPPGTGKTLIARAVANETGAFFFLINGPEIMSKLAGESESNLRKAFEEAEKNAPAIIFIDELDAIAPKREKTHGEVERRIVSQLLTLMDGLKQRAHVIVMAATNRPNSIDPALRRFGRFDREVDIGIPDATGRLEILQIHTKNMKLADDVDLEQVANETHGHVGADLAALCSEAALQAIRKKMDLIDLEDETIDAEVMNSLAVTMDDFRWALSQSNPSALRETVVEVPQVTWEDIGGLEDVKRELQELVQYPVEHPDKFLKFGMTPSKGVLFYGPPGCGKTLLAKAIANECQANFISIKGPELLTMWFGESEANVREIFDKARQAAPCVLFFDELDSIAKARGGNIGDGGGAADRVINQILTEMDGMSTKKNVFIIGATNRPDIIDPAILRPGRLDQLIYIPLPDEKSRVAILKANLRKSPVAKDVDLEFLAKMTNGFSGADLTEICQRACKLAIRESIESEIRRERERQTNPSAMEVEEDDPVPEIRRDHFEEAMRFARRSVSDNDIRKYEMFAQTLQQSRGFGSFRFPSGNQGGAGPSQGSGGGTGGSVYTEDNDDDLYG
PfM18AAP inh – PfM18AAP inhibitors, malaria aminopeptidase, primary screen, biochemical, QFRET, recombinant enzyme; M18 aspartyl aminopeptidase (Plasmodium falciparum 3D7); H-Glu-NHMec fluorogenic cleavage; inhibition, % at 7.35 µM; actives 1.2% (n = 290,000); AID 1822, 2009;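 active means inhibition above the campaign mean inhibition over all tested compounds plus 3 SD, cut at about 28% in these data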;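 further: 0% = plate median of test compound wells and 100% = 2 mM ZnCl2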
UPR CHOP act – activators of apoptotic CHOP UPR arm, primary screen, cell-based, CHO-CHOP luciferase reporter, luminescence, uHTS; UPR activation; percent of tunicamycin response over DMSO baseline; activation, % at 10 µM; actives 0.34% (n = 330,000);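 active means at 10 µM dose, activation of 40% or more, normalized to positive control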;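 further: 100% = tunicamycin at 10 µg/mL and 0% = DMSO alone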
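System: CHO-CHOP luciferase reporter cell line | Buffer or medium: F12 medium containing 10% fetal bovine serum | Doses: One dose, 10 µM in 0.5% DMSO | Times: 6 h compound exposure at 37 °C after overnight seeding | Signal: Luciferase luminescence | Read-out: % activation vs tunicamycin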
Starred values were filed as active, the others as inactive; . = no result given.

SMILES	UPR XBP1 act	NS3 helicase inh	CHOP inhibitor	p97 ATPase inh	PfM18AAP inh	UPR CHOP act
Cc1cc(C)cc(N(CC(=O)N2CCN(c3ccccc3)CC2)S(=O)(=O)c2c(C)noc2C)c1	-2	-11	76*	-4	0	2
COc1cc(-c2ccc(NC(C)=O)c(OC)c2)ccc1NC(C)=O	3	-9	2	-4	-17	0
O=C(O)c1cccc(Nc2c3ccccc3nc3ccccc23)c1	-5	8	.	.	5	4
S=C1NCN(Cc2ccco2)CN1	0	2	12	-4	-1	0
O=C(COC(=O)c1cccc(Br)c1)Nc1ccc2[nH]c(=O)[nH]c2c1	2	.	.	.	.	1
Cc1ccc(NC(=O)C(OC(=O)c2ccc(NC(N)=O)cc2)c2ccccc2)cc1Cl (stereo unspecified)	-2	-2	91*	3	7	0
COc1ccc([N+](=O)[O-])cc1NC(=O)c1ccc(Br)s1	-1	15	60	-2	3	0
CCCCn1c(N)c(N(CCC(C)C)C(=O)c2ccc([N+](=O)[O-])s2)c(=O)[nH]c1=O	1	.	.	.	.	2
Cc1ccc(C)c2[nH]c(=O)c(CN(Cc3ccc4c(c3)OCO4)Cc3nnnn3Cc3ccco3)cc12	-5	17	26	3	32*	-1
CCOc1ccc(N(CC(=O)N2CCCCC2)S(=O)(=O)c2ccc(Cl)cc2)cc1	-7	-10	.	.	3	1
O=C1N/C(=N\N=C\c2cccs2)SC1Cc1cccc(Cl)c1Cl (stereo unspecified)	3	9	65	11	4	1
Fc1ccc(-n2c(Cn3nnc4ccccc43)n[nH]c2=S)cc1	1	20	5	-3	30*	0
CCC1(C(=O)OC)CCc2c(cc(OC)c3ccccc23)C1=O (stereo unspecified)	0	0	-4	-4	15	0
COc1ccc(CC(=O)Nc2cccc(-c3nnc(-c4ccc(C)cc4)o3)c2)cc1OC	-3	-5	76*	3	-1	-5
CCn1ncc(Br)c1C(=O)N(C)C12CC3CC(CC(C3)C1)C2	-3	-7	87*	0	8	-1
Cc1[nH]n(-c2ccccc2)c(=O)c1/C=N/NC(=O)C(C)C	8	5	76*	-1	-2	38
Cc1cccc(-n2c(=O)[nH]c3c(C(N)=O)nc(-c4ccccc4Cl)nc32)c1	3	-1	91*	6	2	2
CCOc1ccc(-c2nc(CSCC(=O)N3CCN(C(=O)c4ccco4)CC3)c(C)o2)cc1	2	2	38	-6	-12	3
C=CCSc1n[nH]c2nc3c(c(=O)n12)C1(CCCC1)Cc1ccccc1-3	-3	1	71*	-4	-2	0
O=C(Nc1ccccc1)c1oc2ccccc2c1NC(=O)C1CC1	4	-7	.	.	2	0
COc1ccc(NC(=O)c2cc(S(=O)(=O)N3CCCC3)ccc2C)cn1	-1	.	.	.	.	-2
CC1CN(C(=O)c2ccc(NS(=O)(=O)c3ccc(F)c(F)c3)cc2)CC(C)O1 (stereo unspecified)	-3	.	.	.	.	0
CC(O)c1cc2c(cc1NC(=O)c1cnn3c1NC(c1ccco1)CC3C(F)(F)F)OCO2 (stereo unspecified)	-3	29	6	-10	29*	-3
O=C(COc1ccccc1)NCC(c1ccco1)N1CCN(c2ccccc2)CC1 (stereo unspecified)	0	.	.	.	.	0
CCn1c(-c2cc(-c3ccc(C)c(C)c3)nc3ccccc23)n[nH]c1=S	1	1	76*	1	2	1
SMILES	UPR XBP1 act	NS3 helicase inh	CHOP inhibitor	p97 ATPase inh	PfM18AAP inh	UPR CHOP act
Fc1ccc(-n2c(Cc3ccccc3)nnc2SCc2nc(-c3cccs3)no2)cc1	-3	-7	75*	-6	-15	0
O=C(NC1CCCCC1)c1cc(-c2cccs2)on1	1	7	.	.	-12	5
CC(C)CCOc1ccc(CO[C@@H]2[C@H]3OC(C)(C)O[C@H]3O[C@@H]2C(O)CO)cc1 (stereo partly specified)	-2	-21	.	.	-11	-3
CC(=O)Cc1nsc(NC(=O)c2ccc(COc3ccccc3Cl)o2)n1	0	-16	.	.	-4	-1
COc1cccc(N(C(=O)Cn2nnc(-c3ccc(Cl)cc3)n2)C(C(=O)NCC2CCCO2)c2ccc(C)cc2)c1 (stereo unspecified)	4	0	80*	-1	3	1
COc1ccc(NC(=O)CCNS(=O)(=O)c2cccc3nonc23)cc1	-4	0	.	.	0	1
O=c1c2cc(Cl)ccc2nc(-c2ccccc2)n1O	-2	12	28	0	-3	0
Cc1cc(C)nc(SCNC(=O)c2ccccc2)n1	2	3	24	0	45*	0
CC[n+]1c(/C=C/N(C)c2ccccc2)oc2ccc(F)cc21	-1	18	-21	-7	31*	0
O=C(Nc1ccccc1N1CCCCC1)c1cccs1	1	-5	86*	-5	2	-2
CC(C)(O)C(=O)NNC(=S)NCc1ccco1	3	6	18	6	42*	1
O=C1c2ccccc2C(Nc2ccc(Cl)cn2)N1Cc1ccccc1 (stereo unspecified)	-2	-14	80*	-1	2	0
Cc1ccc(-c2nc(S(=O)(=O)c3ccc(F)cc3)c(SCC(=O)NCC3CCCO3)o2)cc1 (stereo unspecified)	0	-9	70*	-6	-12	0
O=C(NNc1ccc(Cl)cc1)c1c(F)cccc1Cl	-4	0	6	3	31*	1
CCN1CCN(C(=O)Cn2nc(C)c3sc4ccccc4c3c2=O)CC1	-6	2	.	.	3	0
O=C(Nc1ccccc1)Nc1ncc([N+](=O)[O-])s1	-5	3	86*	-1	-3	1
CC1CCN(CC(CS(=O)(=O)c2ccc([N+](=O)[O-])cc2)N2CCC(C)CC2)CC1 (stereo unspecified)	-5	-5	71*	6	1	34
S=C(NCCC1=CCCCC1)Nc1ccc(Cl)cc1	-1	-8	81*	0	-6	4
O=C(Nc1ccc2oc(-c3cccnc3)nc2c1)c1ccco1	2	28	-3	1	5	3
Cc1ccc(C(=O)O)cc1NS(=O)(=O)c1ccc2c(c1)oc(=O)n2C	-1	-3	.	.	-5	-1
Cc1ccc(S(=O)(=O)N2C(=O)CCC2C(N)=O)cc1 (stereo unspecified)	-2	9	.	.	-3	0

Screens deposited in PubChem by several laboratories.
